Legend:
Type in all cases: functional
Design in all cases: scale not given: the % may be the effect or the level left
SNB-75 = experiment: Growth inhibition of human SNB75 cells assessed tumor cell growth at 10^-5 M
Outline: (§1)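 Single-dose screen at 10^-5 M across the 60 human tumor cell line panel, run to NCI standards. The value is the percent growth of each cell line in the presence of compound. Compounds active at this dose moved on to five-concentration testing (10^-4 to 10^-8 M).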

T47D = experiment: Growth inhibition of human T47D cells assessed tumor cell growth at 10^-5 M; outline: as §1
KM12 = experiment: Growth inhibition of human KM12 cells assessed tumor cell growth at 10^-5 M
Outline: (§2)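 NCI 60-human-tumor-cell-line panel screen. Each compound was tested at a single concentration of 10^-5 M, and percent growth of tumor cells was recorded for each cell line. Growth inhibition was expressed from these percent-growth values.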

NCI-H226 = experiment: Growth inhibition of human NCI-H226 cells assessed tumor cell growth at 10^-5 M; outline: as §2
CCRF-CEM = experiment: Growth inhibition of human CCRF-CEM cells assessed tumor cell growth at 10^-5 M; outline: as §2
MDA-MB-435 = experiment: Growth inhibition of human MDA-MB-435 cells assessed tumor cell growth at 10^-5 M; outline: as §2
ACHN = experiment: Growth inhibition of human ACHN cells assessed tumor cell growth at 10^-5 M; outline: as §2
U-251 = experiment: Growth inhibition of human U251 cells assessed tumor cell growth at 10^-5 M; outline: as §1
TK-10 = experiment: Growth inhibition of human TK10 cells assessed tumor cell growth at 10^-5 M; outline: as §1
SR = experiment: Growth inhibition of human SR cells assessed tumor cell growth at 10^-5 M; outline: as §1
SW-620 = experiment: Growth inhibition of human SW620 cells assessed tumor cell growth at 10^-5 M; outline: as §1
NCI-H460 = experiment: Growth inhibition of human NCI-H460 cells assessed tumor cell growth at 10^-5 M; outline: as §2
HOP-62 = experiment: Growth inhibition of human HOP62 cells assessed tumor cell growth at 10^-5 M; outline: as §2
UACC-62 = experiment: Growth inhibition of human UACC62 cells assessed tumor cell growth at 10^-5 M; outline: as §1
DU-145 = experiment: Growth inhibition of human DU145 cells assessed tumor cell growth at 10^-5 M; outline: as §2
IGROV-1 = experiment: Growth inhibition of human IGROV1 cells assessed tumor cell growth at 10^-5 M; outline: as §2
SK-MEL-2 = experiment: Growth inhibition of human SK-MEL-2 cells assessed tumor cell growth at 10^-5 M; outline: as §2
SK-MEL-5 = experiment: Growth inhibition of human SK-MEL-5 cells assessed tumor cell growth at 10^-5 M; outline: as §2
COLO 205 = experiment: Growth inhibition of human COLO205 cells assessed tumor cell growth at 10^-5 M; outline: as §2
HCT-15 = experiment: Growth inhibition of human HCT15 cells assessed tumor cell growth at 10^-5 M; outline: as §2
NCI-H322M = experiment: Growth inhibition of human NCI-H322M cells assessed tumor cell growth at 10^-5 M; outline: as §2
OVCAR-3 = experiment: Growth inhibition of human OVCAR3 cells assessed tumor cell growth at 10^-5 M; outline: as §2
OVCAR-8 = experiment: Growth inhibition of human OVCAR8 cells assessed tumor cell growth at 10^-5 M; outline: as §2
HCT-116 = experiment: Growth inhibition of human HCT116 cells assessed tumor cell growth at 10^-5 M; outline: as §2
MOLT-4 = experiment: Growth inhibition of human MOLT4 cells assessed tumor cell growth at 10^-5 M; outline: as §2
786-0 = experiment: Growth inhibition of human 786-0 cells assessed tumor cell growth at 10^-5 M; outline: as §2
UACC-257 = experiment: Growth inhibition of human UACC257 cells assessed tumor cell growth at 10^-5 M; outline: as §1
LOX IMVI = experiment: Growth inhibition of human LOXIMVI cells assessed tumor cell growth at 10^-5 M; outline: as §2
SF-539 = experiment: Growth inhibition of human SF539 cells assessed tumor cell growth at 10^-5 M; outline: as §2
RXF 393 = experiment: Growth inhibition of human RXF393 cells assessed tumor cell growth at 10^-5 M; outline: as §2
PC-3 = experiment: Growth inhibition of human PC3 cells assessed tumor cell growth at 10^-5 M; outline: as §2
A549 = experiment: Growth inhibition of human A549 cells assessed tumor cell growth at 10^-5 M; outline: as §2
NCI/ADR-RES = experiment: Growth inhibition of human NCI/ADR-RES cells assessed tumor cell growth at 10^-5 M; outline: as §2
UO-31 = experiment: Growth inhibition of human UO31 cells assessed tumor cell growth at 10^-5 M; outline: as §1
A498 = experiment: Growth inhibition of human A498 cells assessed tumor cell growth at 10^-5 M; outline: as §2
SNB-19 = experiment: Growth inhibition of human SNB19 cells assessed tumor cell growth at 10^-5 M; outline: as §1
SK-OV-3 = experiment: Growth inhibition of human SKOV3 cells assessed tumor cell growth at 10^-5 M; outline: as §2
Malme-3M = experiment: Growth inhibition of human MALME-3M cells assessed tumor cell growth at 10^-5 M; outline: as §2
MDA-MB-468 = experiment: Growth inhibition of human MDA-MB-468 cells assessed tumor cell growth at 10^-5 M; outline: as §2
OVCAR-5 = experiment: Growth inhibition of human OVCAR5 cells assessed tumor cell growth at 10^-5 M; outline: as §2
HOP-92 = experiment: Growth inhibition of human HOP92 cells assessed tumor cell growth at 10^-5 M; outline: as §2
[1] = Growth inhibition of human […] cells assessed tumor cell growth at 10^-5 M; outline: as §2
SF-295 = experiment: Growth inhibition of human SF295 cells assessed tumor cell growth at 10^-5 M; outline: as §2
SK-MEL-28 = experiment: Growth inhibition of human SK-MEL-28 cells assessed tumor cell growth at 10^-5 M; outline: as §2
HL-60(TB) = experiment: Growth inhibition of human HL-60(TB) cells assessed tumor cell growth at 10^-5 M
Outline: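 HL-60(TB), part of the 60-line panel, tested at a single concentration of 10^-5 M. The read-out is percent tumor cell growth relative to untreated growth.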

HT-29 = experiment: Growth inhibition of human HT-29 cells assessed tumor cell growth at 10^-5 M; outline: as §2
EKVX = experiment: Growth inhibition of human EKVX cells assessed tumor cell growth at 10^-5 M; outline: as §2
SF-268 = experiment: Growth inhibition of human SF268 cells assessed tumor cell growth at 10^-5 M; outline: as §2
K562 = experiment: Growth inhibition of human K562 cells assessed tumor cell growth at 10^-5 M; outline: as §2
HCC 2998 = experiment: Growth inhibition of human HCC2998 cells assessed tumor cell growth at 10^-5 M; outline: as §2
SN12C = experiment: Growth inhibition of human SN12C cells assessed tumor cell growth at 10^-5 M; outline: as §2
[2] = Growth inhibition of human Hs 578T cells assessed tumor cell growth at 10^-5 M; outline: as §2
NCI-H522 = experiment: Growth inhibition of human NCI-H522 cells assessed tumor cell growth at 10^-5 M; outline: as §2
MCF7 = experiment: Growth inhibition of human MCF7 cells assessed tumor cell growth at 10^-5 M; outline: as §2
NCI-H23 = experiment: Growth inhibition of human NCI-H23 cells assessed tumor cell growth at 10^-5 M; outline: as §2
BT-549 = experiment: Growth inhibition of human BT549 cells assessed tumor cell growth at 10^-5 M; outline: as §2
OVCAR-4 = experiment: Growth inhibition of human OVCAR4 cells assessed tumor cell growth at 10^-5 M; outline: as §2
MDA-MB-231 = experiment: Growth inhibition of human MDA-MB-231 cells assessed tumor cell growth at 10^-5 M; outline: as §2
CAKI-1 = experiment: Growth inhibition of human Caki1 cells assessed tumor cell growth at 10^-5 M; outline: as §2
M14 = experiment: Growth inhibition of human M14 cells assessed tumor cell growth at 10^-5 M; outline: as §2

Work on `Cc1ccc(S(=O)(=O)n2cc(/C=C3\C(=O)N(c4c(Cl)cccc4Cl)c4ccccc43)c3ccccc32)cc1` yielded an Activity (SNB-75) of 74.3%, an Activity (T47D) of 88.7% and an Activity (KM12) of 97.6%. It also gave an Activity (NCI-H226) of 95.2%, an Activity (CCRF-CEM) of 95.6% and an Activity (MDA-MB-435) of 99.2%. It also gave an Activity (ACHN) of 89.8%, an Activity (U-251) of 98.2% and an Activity (TK-10) of 102.3%. For the same compound, the Activity (SR) was 87.4%, the Activity (SW-620) was 89.9% and the Activity (NCI-H460) was 102.8%. It also gave an Activity (HOP-62) of 83.2%, an Activity (UACC-62) of 78.2% and an Activity (DU-145) of 102.5%. It also gave an Activity (IGROV-1) of 83.8%, an Activity (SK-MEL-2) of 94.5% and an Activity (SK-MEL-5) of 101%. The Activity (COLO 205) was 100.1%, the Activity (HCT-15) was 104.5% and the Activity (NCI-H322M) was 99.4%. For the same compound, the Activity (OVCAR-3) was 94.9%, the Activity (OVCAR-8) was 96.7% and the Activity (HCT-116) was 87%. The Activity (MOLT-4) was 89.6%, the Activity (786-0) was 92.1% and the Activity (UACC-257) was 106.8%. The Activity (LOX IMVI) was 89.7%, the Activity (SF-539) was 102.9% and the Activity (RXF 393) was 121.2%. For the same compound, the Activity (PC-3) was 64.5%, the Activity (A549) was 103.8% and the Activity (NCI/ADR-RES) was 88.2%. The Activity (UO-31) was 63.9%, the Activity (A498) was 44% and the Activity (SNB-19) was 105.9%. For the same compound, the Activity (SK-OV-3) was 98.7%, the Activity (Malme-3M) was 75.8% and the Activity (MDA-MB-468) was 84%. It also gave an Activity (OVCAR-5) of 84.2%, an Activity (HOP-92) of 33.5% and an Activity [1] of 77.8%. The Activity (SF-295) was 100.8%, the Activity (SK-MEL-28) was 95.8% and the Activity (HL-60(TB)) was 79.6%. For the same compound, the Activity (HT-29) was 89.3%, the Activity (EKVX) was 89.5% and the Activity (SF-268) was 86.4%. For the same compound, the Activity (K562) was 86.5%, the Activity (HCC 2998) was 86.7% and the Activity (SN12C) was 87.4%. The Activity [2] was 73.4%, the Activity (NCI-H522) was 91.5% and the Activity (MCF7) was 84.6%. It also gave an Activity (NCI-H23) of 76.6%, an Activity (BT-549) of 94.2% and an Activity (OVCAR-4) of 73.8%. The Activity (MDA-MB-231) was 89.3%, the Activity (CAKI-1) was 79.5% and the Activity (M14) was 76%.

In the case of `CC1=NN(c2cccc(Cl)c2)C(=O)/C1=C\c1ccccn1`, the Activity (SNB-75) is reported as 103.79%, the Activity (T47D) is reported as 100.29% and the Activity (KM12) is reported as 111.47%. For the same compound, the Activity (NCI-H226) was 112.86%, the Activity (CCRF-CEM) was 32.58% and the Activity (MDA-MB-435) was 117.42%. For the same compound, the Activity (ACHN) was 103.1%, the Activity (U-251) was 115.89% and the Activity (TK-10) was 118.17%. The Activity (SR) was 112.11%, the Activity (SW-620) was 116.97% and the Activity (NCI-H460) was 117.15%. For the same compound, the Activity (HOP-62) was 107.34%, the Activity (UACC-62) was 101.53% and the Activity (DU-145) was 120.58%. The Activity (IGROV-1) was 103.16%, the Activity (SK-MEL-2) was 112.74% and the Activity (SK-MEL-5) was 103.51%. For the same compound, the Activity (COLO 205) was 112.21%, the Activity (HCT-15) was 114.26% and the Activity (NCI-H322M) was 123.35%. The Activity (OVCAR-3) was 117.75%, the Activity (OVCAR-8) was 105.14% and the Activity (HCT-116) was 88.7%. It also gave an Activity (MOLT-4) of 111.67%, an Activity (786-0) of 113.47% and an Activity (UACC-257) of 115.54%. It also gave an Activity (LOX IMVI) of 116.29%, an Activity (SF-539) of 115.91% and an Activity (RXF 393) of 114.31%. The Activity (PC-3) was 113.15%, the Activity (A549) was 116.18% and the Activity (NCI/ADR-RES) was 116.87%. The Activity (UO-31) was 81.52%, the Activity (A498) was 111.6% and the Activity (SNB-19) was 111.92%. For the same compound, the Activity (SK-OV-3) was 113.71%, the Activity (Malme-3M) was 121.3% and the Activity (MDA-MB-468) was 116.6%. The Activity (OVCAR-5) was 116.2%, the Activity (HOP-92) was 100.37% and the Activity [1] was 96.65%. The Activity (SF-295) was 118.39%, the Activity (SK-MEL-28) was 128.95% and the Activity (HL-60(TB)) was 113.01%. The Activity (HT-29) was 114.19%, the Activity (EKVX) was 117.01% and the Activity (SF-268) was 100.43%. It also gave an Activity (K562) of 102.25%, an Activity (HCC 2998) of 120.72% and an Activity (SN12C) of 91.77%. It also gave an Activity [2] of 111.76%, an Activity (NCI-H522) of 104.42% and an Activity (MCF7) of 102.77%. It also gave an Activity (NCI-H23) of 111.77%, an Activity (BT-549) of 111.06% and an Activity (OVCAR-4) of 128.45%. It also gave an Activity (MDA-MB-231) of 106.88%, an Activity (CAKI-1) of 98.46% and an Activity (M14) of 80.87%.

— ChEMBL document CHEMBL1811814, “Synthesis and evaluation of indole, pyrazole, chromone and pyrimidine based conjugates for tumor growth inhibitory activities--development of highly efficacious cytotoxic agents” (Eur J Med Chem, 2010)
